Test results as given in ChEMBL document CHEMBL1126878, “4,5-Dihydro-1-phenyl-1H-2,4-benzodiazepines: novel antiarrhythmic agents” (J Med Chem, 1993).

Key:
Cavia porcellus [1] = test: Effective dose in vivo for cardiac refractoriness (ERP) using paced guinea pig model; type: functional
Summary of the method: (§1)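 Guinea pig paced in vivo model. Hemodynamics recorded in normal sinus rhythm; ERP measured during brief pacing at baseline and 10 min after dosing. Bolus of 1 mL/kg via left ventricular catheter for doses <10 mg/kg; higher doses infused over 1 min. Cumulative dosing every 15 min up to the maximally tolerated dose (dP/dt reduced >50%). ED20 (ERP +20 ms) and dP/dt20 (20% drop in LV pressure-rise rate) derived by linear regression of individual dose-response curves.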

Cavia porcellus [2] = test: In vivo index of cardiac contractility using paced guinea pig model; type: functional; summary of the method: as §1
[3] = molecular target: Sodium channel protein type 5 subunit alpha (cardiac sodium channel) (Rattus norvegicus, UniProt P15389); test: in vitro; conditions: sodium channel from cardiac myocytes, probe [3H]batrachotoxin ([3H]BTX)
Felis catus [4] = test: Ventricular fribrillation threshold (VFT) after iv administration to anesthetized, acutely infarcted cats at 0.3 mg/kg; type: functional, Heart
Summary of the method: (§2)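 Anesthetized cats given a slow iv bolus, with single-stage LAD occlusion 10 min later. Stimulating current raised until fibrillation; three baseline sequences about 15 min apart. Pacing repeated every 15 min for 2 h after occlusion, then every 30 min, for 5 h in total. Values are the mean maximum change over 5 h in VFT (mamps) or ERP (ms); cardioversion at 14–50 J.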

Felis catus [5] = test: Effective refractory period (ERP) after iv administration to anesthetized, acutely infarcted cats at x mg/kg; type: functional; summary of the method: as §2
Canis familiaris = test: Minimal effective dose that resulted in significant reduction in PVC frequency in conscious dogs by po administration after 24 hours of coronary artery ligation; type: functional; conditions: Canis lupus familiaris, read-out: MED
Summary of the method: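 Dogs (8.0–19.1 kg) underwent LAD occlusion under halothane anesthesia with Holter electrodes. 24 h after occlusion, animals with PVCs exceeding 50% of heart rate were dosed orally by gavage with agent in water (n = 4 per group). Holter recorded 1 h before and 12–24 h after dosing.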

Cavia porcellus [6] = test: Minimal effective dose that resulted in significant delay in the onset of arrhythmias in guinea pig with iv administration of aconitine hydrochloride; type: functional; conditions: read-out: MED
Summary of the method: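 Guinea pigs (n = 6 per dose, parallel groups) received agent or saline iv (1 mL/kg) 10 min before a lethal aconitine hydrochloride challenge (34 μg/kg iv). Times to first PVC, sustained VT and VF (>15 s) were recorded and compared with concurrent controls by one-way ANOVA. MED taken from an ascending semilogarithmic dose escalation as the dose giving significant delay in arrhythmia onset.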

Felis catus [7] = test: Ventricular fribrillation threshold (VFT) after iv administration to anesthetized, acutely infarcted cats at 1 mg/kg; type: functional, Heart; summary of the method: as §2

Sequence of Sodium channel protein type 5 subunit alpha (cardiac sodium channel) (P15389 whole entry): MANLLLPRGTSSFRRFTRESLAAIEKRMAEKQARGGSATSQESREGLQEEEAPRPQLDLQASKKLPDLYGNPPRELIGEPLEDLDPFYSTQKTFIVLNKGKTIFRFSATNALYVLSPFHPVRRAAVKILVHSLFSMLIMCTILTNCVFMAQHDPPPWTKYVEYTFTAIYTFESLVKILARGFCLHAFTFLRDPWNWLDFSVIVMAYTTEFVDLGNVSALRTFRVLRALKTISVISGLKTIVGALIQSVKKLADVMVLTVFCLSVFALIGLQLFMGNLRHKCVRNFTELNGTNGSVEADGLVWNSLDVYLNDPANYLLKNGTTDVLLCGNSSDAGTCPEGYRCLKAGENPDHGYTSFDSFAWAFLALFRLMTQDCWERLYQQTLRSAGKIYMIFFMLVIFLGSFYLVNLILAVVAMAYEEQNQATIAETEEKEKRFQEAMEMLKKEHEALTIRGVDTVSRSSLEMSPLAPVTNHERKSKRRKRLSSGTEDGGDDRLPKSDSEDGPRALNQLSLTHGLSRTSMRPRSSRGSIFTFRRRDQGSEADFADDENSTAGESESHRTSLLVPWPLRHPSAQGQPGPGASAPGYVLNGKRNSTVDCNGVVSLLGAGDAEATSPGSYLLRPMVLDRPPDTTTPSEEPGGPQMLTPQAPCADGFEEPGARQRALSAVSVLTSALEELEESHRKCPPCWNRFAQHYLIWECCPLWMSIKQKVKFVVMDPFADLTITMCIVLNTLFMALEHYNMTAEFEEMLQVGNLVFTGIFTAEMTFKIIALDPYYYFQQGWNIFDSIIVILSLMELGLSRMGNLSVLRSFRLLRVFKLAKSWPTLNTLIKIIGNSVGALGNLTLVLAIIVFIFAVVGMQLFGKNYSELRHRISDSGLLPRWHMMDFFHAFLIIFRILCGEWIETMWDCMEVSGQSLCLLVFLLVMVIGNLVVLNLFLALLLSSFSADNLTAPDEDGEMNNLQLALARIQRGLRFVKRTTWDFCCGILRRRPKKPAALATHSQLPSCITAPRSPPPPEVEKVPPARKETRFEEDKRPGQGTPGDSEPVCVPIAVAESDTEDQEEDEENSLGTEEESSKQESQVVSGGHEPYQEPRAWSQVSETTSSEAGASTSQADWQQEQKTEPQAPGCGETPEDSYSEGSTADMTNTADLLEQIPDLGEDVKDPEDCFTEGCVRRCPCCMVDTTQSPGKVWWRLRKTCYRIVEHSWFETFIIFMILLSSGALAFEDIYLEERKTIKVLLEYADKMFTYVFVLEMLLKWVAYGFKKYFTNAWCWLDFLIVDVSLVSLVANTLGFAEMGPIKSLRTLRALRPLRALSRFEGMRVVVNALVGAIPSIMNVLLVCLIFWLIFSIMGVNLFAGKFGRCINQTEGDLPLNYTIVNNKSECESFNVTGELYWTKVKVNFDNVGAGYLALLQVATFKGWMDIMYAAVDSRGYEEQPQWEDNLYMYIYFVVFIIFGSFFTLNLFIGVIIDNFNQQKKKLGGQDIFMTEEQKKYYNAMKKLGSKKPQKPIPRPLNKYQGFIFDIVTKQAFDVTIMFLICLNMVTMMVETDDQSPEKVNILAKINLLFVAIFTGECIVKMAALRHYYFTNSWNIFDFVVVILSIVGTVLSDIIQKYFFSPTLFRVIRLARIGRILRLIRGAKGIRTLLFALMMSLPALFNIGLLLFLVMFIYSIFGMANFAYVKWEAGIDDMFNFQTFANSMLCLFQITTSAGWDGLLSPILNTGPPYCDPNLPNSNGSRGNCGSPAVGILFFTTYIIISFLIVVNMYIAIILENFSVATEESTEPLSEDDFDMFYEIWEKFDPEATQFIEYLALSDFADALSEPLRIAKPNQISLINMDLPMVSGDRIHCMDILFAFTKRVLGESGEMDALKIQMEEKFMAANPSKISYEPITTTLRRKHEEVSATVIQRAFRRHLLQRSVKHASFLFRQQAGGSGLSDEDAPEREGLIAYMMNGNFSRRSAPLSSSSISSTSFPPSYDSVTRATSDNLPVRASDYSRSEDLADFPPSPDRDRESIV

Compound	ED20 (Cavia porcellus [1])	dP/dt20 (Cavia porcellus [2])	inhibition at 10 µM [3]	VFT (Felis catus [4])	ERP (Felis catus [5])	minimal effective dose (Canis familiaris)	minimal effective dose (Cavia porcellus [6])	VFT (Felis catus [7])
CCCCCC1=NC(c2ccccc2)c2ccccc2CN1C.Cl (stereo unspecified)	0.1 mg/kg	0.08 mg/kg	95%	–	–	–	–	–
CCOC(=O)CC1=NC(C)(c2ccccc2)c2ccccc2CN1C (stereo unspecified)	0.3 mg/kg	0.007 mg/kg	79%	–	–	–	–	–
CN1C=NC(c2ccccc2)c2ccccc2C1 (stereo unspecified)	1.4 mg/kg	0.9 mg/kg	68%	–	–	–	–	–
CCN(CC)CC1=NC(C)(c2ccccc2)c2ccccc2CN1C.Cl (stereo unspecified)	> 20 mg/kg	0.01 mg/kg	90%	–	–	–	–	–
CN1Cc2ccccc2C(c2ccccc2)N=C1CCC1CCCCC1.Cl (stereo unspecified)	0.1 mg/kg	0.66 mg/kg	98%	–	–	–	–	–
CCC1=NC(c2ccccc2)c2ccccc2C(c2ccccc2)N1C (stereo unspecified)	> 20 mg/kg	0.01 mg/kg	97%	–	–	–	–	–
CCC1=NC(Cc2ccccc2)c2ccccc2CN1C (stereo unspecified)	0.2 mg/kg	0.2 mg/kg	84%	–	–	–	–	–
CN1Cc2ccccc2C(C)(c2ccccc2)N=C1CCc1ccccc1 (stereo unspecified)	0.34 mg/kg	0.9 mg/kg	97%	–	–	–	–	–
CCC1=NC(c2ccccc2)c2ccccc2CN1C(C)C.Cl (stereo unspecified)	0.2 mg/kg	0.15 mg/kg	87%	–	–	–	–	–
CN1Cc2ccccc2C(c2ccccc2)N=C1c1ccccc1 (stereo unspecified)	0.3 mg/kg	1.1 mg/kg	85%	–	–	–	–	–
CN(C)CC1=NC(c2ccccc2)c2ccccc2CN1C.O=C(O)/C=C/C(=O)O (stereo unspecified)	0.6 mg/kg	–	44%	–	–	–	–	–
CN1Cc2ccccc2C(C)(c2ccccc2)N=C1CCl (stereo unspecified)	0.4 mg/kg	0.002 mg/kg	82%	–	–	–	–	–
CN1Cc2ccccc2[C@@H](c2ccccc2)N=C1CCc1ccccc1.Cl	0.03 mg/kg	0.03 mg/kg	–	37 mA	13 ms	3 mg/kg	0.1 mg/kg	–
CN1Cc2ccccc2C(c2ccccc2)N=C1N1CCOCC1.Cl (stereo unspecified)	0.6 mg/kg	0.4 mg/kg	49%	–	–	–	–	–
CN1Cc2ccccc2C(c2ccccc2)N=C1COc1ccc(Cl)cc1 (stereo unspecified)	0.2 mg/kg	0.17 mg/kg	100%	–	–	–	–	–
CCC1=NCc2ccccc2C(c2ccccc2)N1Cc1ccccc1.Cl (stereo unspecified)	> 3 mg/kg	0.3 mg/kg	97%	–	–	–	–	–
CCOC(=O)C1(c2ccccc2)N=C(CC)N(C)Cc2ccccc21.O=C(O)/C=C/C(=O)O (stereo unspecified)	0.4 mg/kg	0.1 mg/kg	56%	84 mA	47 ms	3 mg/kg	< 3 mg/kg	–
CN1Cc2ccccc2C(c2ccccc2)N=C1CCc1ccc(Cl)cc1.O=C(O)/C=C/C(=O)O (stereo unspecified)	0.1 mg/kg	0.85 mg/kg	97%	–	45 ms	3 mg/kg	3 mg/kg	93 mA
CN1Cc2ccccc2C(c2ccccc2)N=C1CN1CCOCC1.O=C(O)/C=C/C(=O)O (stereo unspecified)	0.25 mg/kg	0.11 mg/kg	57%	–	–	–	–	–
CC(C)C1=NC(C)(c2ccccc2)c2ccccc2CN1C (stereo unspecified)	0.8 mg/kg	0.7 mg/kg	50%	–	–	–	–	–
CN1Cc2ccccc2C(Cc2ccccc2)N=C1CCc1ccccc1.O=C(O)/C=C/C(=O)O (stereo unspecified)	0.2 mg/kg	0.04 mg/kg	97%	–	–	–	–	–
CCCCC1=NC(c2ccccc2)c2ccccc2CN1C.Cl (stereo unspecified)	0.1 mg/kg	0.1 mg/kg	83%	–	–	–	–	–
CN1Cc2ccccc2C(c2ccccc2)N=C1CCCc1ccccc1.Cl (stereo unspecified)	0.2 mg/kg	0.12 mg/kg	100%	–	–	–	–	–
COc1ccc(C(=O)Nc2ccccc2CCC2CCCCN2C)cc1 (stereo unspecified) [ENCAINIDE]	0.7 mg/kg	0.003 mg/kg	55%	–	–	–	–	–
CN1Cc2ccccc2C(c2ccccc2)N=C1COc1ccccc1.Cl (stereo unspecified)	0.3 mg/kg	–	98%	–	–	–	–	–
C=C[C@H]1CN2CC[C@H]1C[C@@H]2[C@@H](O)c1ccnc2ccc(OC)cc12 [QUINIDINE]	7.2 mg/kg	2.5 mg/kg	68%	–	–	30 mg/kg	1 mg/kg	–
CCC1=NC(c2ccccc2)c2ccccc2CN1Cc1ccccc1.Cl (stereo unspecified)	1 mg/kg	0.2 mg/kg	98%	–	–	–	–	–

Compound	ED20 (Cavia porcellus [1])	dP/dt20 (Cavia porcellus [2])	inhibition at 10 µM [3]	VFT (Felis catus [4])	ERP (Felis catus [5])	minimal effective dose (Canis familiaris)	minimal effective dose (Cavia porcellus [6])	VFT (Felis catus [7])
CN(C)CC1=NC(C)(c2ccccc2)c2ccccc2CN1C (stereo unspecified)	0.8 mg/kg	0.02 mg/kg	57%	–	–	–	–	–
CCN(CC)CCNC(=O)c1ccc(NS(C)(=O)=O)cc1 [SEMATILIDE]	1.9 mg/kg	18.7 mg/kg	0%	–	–	–	–	–
CCC1=NC(COC)(c2ccccc2)c2ccccc2CN1C (stereo unspecified)	2.5 mg/kg	0.1 mg/kg	45%	–	–	–	–	–
CN1Cc2ccccc2C(c2ccccc2)N=C1Cc1ccccc1.Cl (stereo unspecified)	0.3 mg/kg	0.15 mg/kg	95%	–	–	–	–	–
COc1ccc(CCC2=NC(c3ccccc3)c3ccccc3CN2C)cc1.Cl (stereo unspecified)	0.1 mg/kg	0.66 mg/kg	91%	–	–	–	–	–
CCC1=NC(c2cccc3ccccc23)c2ccccc2CN1C (stereo unspecified)	0.6 mg/kg	0.2 mg/kg	94%	–	–	–	–	–
CCC1=NC(CC)(c2ccccc2)c2ccccc2CN1C (stereo unspecified)	0.2 mg/kg	0.1 mg/kg	78%	–	–	–	–	–
CN1Cc2ccccc2C(c2ccccc2)N=C1N1CCCC1 (stereo unspecified)	0.2 mg/kg	–	100%	–	–	–	–	–
CCN(CC)CCNC1=NC(c2ccccc2)c2ccccc2CN1C.O=C(O)/C=C/C(=O)O (stereo unspecified)	0.7 mg/kg	0.9 mg/kg	98%	–	–	–	–	–
CN1Cc2ccccc2C(C)(c2ccccc2)N=C1CC(O)c1ccccc1 (stereo unspecified)	0.1 mg/kg	0.1 mg/kg	92%	–	–	10 mg/kg	< 3 mg/kg	–
COc1ccc(OCC2=NC(c3ccccc3)c3ccccc3CN2C)cc1.Cl (stereo unspecified)	0.1 mg/kg	0.48 mg/kg	98%	–	–	–	–	–
CC1=NC(C)(c2ccccc2)c2ccccc2CN1C.O=C(O)/C=C/C(=O)O (stereo unspecified)	0.8 mg/kg	0.9 mg/kg	71%	–	–	–	–	–
CCC1=NC(c2ccccc2)c2ccccc2CN1.Cl (stereo unspecified)	1.1 mg/kg	0.2 mg/kg	84%	–	–	–	–	–
CN1Cc2ccccc2C(c2ccc(Cl)cc2)N=C1CCc1ccccc1 (stereo unspecified)	0.2 mg/kg	0.2 mg/kg	96%	–	–	–	–	–
CCC1=NC(c2ccccc2)c2ccc3ccccc3c2CN1C (stereo unspecified)	0.3 mg/kg	0.06 mg/kg	98%	–	–	–	–	–
COc1ccc(C2N=C(CCc3ccccc3)N(C)Cc3ccccc32)cc1.Cl (stereo unspecified)	0.1 mg/kg	0.1 mg/kg	95%	–	–	–	–	–
CN1CCN(CC2=NC(c3ccccc3)c3ccccc3CN2C)CC1.O=C(O)/C=C/C(=O)O (stereo unspecified)	0.4 mg/kg	0.1 mg/kg	38%	–	–	–	–	–
CN1Cc2ccccc2C(c2ccccc2)N=C1N.Cl (stereo unspecified)	1.7 mg/kg	1 mg/kg	91%	–	–	–	–	–
CCC1=NC(C(C)=O)(c2ccccc2)c2ccccc2CN1C.O=C(O)/C=C/C(=O)O (stereo unspecified)	0.9 mg/kg	0.45 mg/kg	28%	–	–	–	–	–
CCN(CC)CC(=O)Nc1c(C)cccc1C [LIDOCAINE]	8 mg/kg	4.3 mg/kg	10%	–	–	–	–	–
CN1Cc2ccccc2C(C)(c2ccccc2)N=C1CN1CCOCC1 (stereo unspecified)	2.4 mg/kg	0.1 mg/kg	51%	–	–	–	–	–
CC(C)NCC(O)c1ccc(NS(C)(=O)=O)cc1 (stereo unspecified) [SOTALOL]	1.3 mg/kg	1.9 mg/kg	0%	–	–	–	–	–
CCCCCCCCC1=NC(c2ccccc2)c2ccccc2CN1C.Cl (stereo unspecified)	0.2 mg/kg	0.1 mg/kg	81%	–	–	–	–	–
CCC1=N[C@@H](c2ccccc2)c2ccccc2CN1C.Cl	7.1 mg/kg	0.09 mg/kg	45%	–	–	> 10 mg/kg	3 mg/kg	–
CC1=NC(c2ccccc2)c2ccccc2CN1C (stereo unspecified)	1.2 mg/kg	0.9 mg/kg	52%	–	–	–	–	–
CN1Cc2ccccc2C(c2ccccc2)N=C1CN1CCCCC1.O=C(O)/C=C/C(=O)O (stereo unspecified)	0.4 mg/kg	0.002 mg/kg	94%	–	–	–	–	–
CCCC1=NC(c2ccccc2)c2ccccc2CN1C.Cl (stereo unspecified)	0.4 mg/kg	0.8 mg/kg	72%	–	–	–	–	–
